Measurements pooled from the literature.
Compare with care: the assays were run in different laboratories.
Organism: Salmonella enterica
Observed: microbial growth

| Compound | technique | strain | time | pH | setting | MIC |
| --- | --- | --- | --- | --- | --- | --- |
| CNC(=O)c1cc(Oc2ccc(NC(=O)Nc3ccc(Cl)c(C(F)(F)F)c3)cc2)ccn1 | – | TYPHIMURIUM | – | – | – | > 100 µM |
| NC[C@H]1O[C@H](O[C@H]2[C@H](O)[C@@H](O[C@H]3O[C@H](CO)[C@@H](O)[C@H](N)[C@H]3O)[C@H](N)C[C@@H]2N)[C@H](N)C[C@@H]1O | – | ATCC14028 | – | – | – | 150 µg/mL |
| O=C(Nc1ccc2c(c1)OC(F)(F)O2)Nc1ccc(Cl)c(C(F)(F)F)c1 | – | TYPHIMURIUM | – | – | – | > 100 µM |
| O=C(O)c1cn(C2CC2)c2cc(N3CCNCC3)c(F)cc2c1=O | – | – | 20 h | pH 7.2 | – | 0.0156 µg/mL |
| Cl.N=C(N)N/N=C/c1ccc(-c2ccc(/C=N/Nc3ccccc3Cl)cc2)cc1 | – | ATCC14028 | – | – | – | > 215 µg/mL |
| COc1cc(Cc2cnc(N)nc2N)cc(OC)c1OC | – | – | 20 h | pH 7.2 | – | 0.25 µg/mL |
| CC1(C)S[C@@H]2[C@H](NC(=O)[C@H](N)c3ccccc3)C(=O)N2[C@H]1C(=O)O | broth dilution | – | – | – | – | 8 µg/mL |
| Cc1cc(NS(=O)(=O)c2ccc(N)cc2)no1 | – | – | 20 h | pH 7 | – | 64 µg/mL |
| C/C(=N\NC(=N)N)c1ccc(Oc2ccc(/C(C)=N/NC(=N)N)cc2)cc1.Cl.Cl | – | ATCC14028 | – | – | – | 54.9 µg/mL |
| CN(C)[C@@H]1C(O)=C(C(N)=O)C(=O)[C@@]2(O)C(O)=C3C(=O)c4c(O)cccc4[C@@](C)(O)[C@H]3C[C@@H]12 | – | ATCC14028 TYPHIMURIUM | – | – | – | 8 µg/mL |
| C[C@@H](O)[C@H]1C(=O)N2C(C(=O)O)=C(S[C@@H]3CN[C@H](C(=O)N(C)C)C3)[C@H](C)[C@H]12 | broth dilution | CHOLERAESUIS | – | – | clinical isolate | ≤ 0.5 µg/mL |
